This is an account of results in ChEMBL document CHEMBL1146956, “Factor VIIa inhibitors: a prodrug strategy to improve oral bioavailability” (Bioorg Med Chem Lett, 2006).

A short description of series [1]: Oral absorption in Sprague-Dawley rats. The class given is ADME, organism-based. Conditions: rat, in vivo. The procedure, abridged: (§1)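 Plasma was acetonitrile-precipitated and analysed by LC/MS/MS for prodrug and parent, then AUC was computed. From dose-normalized AUCs, Abs = AUC_PO,PV/AUC_IV,JV and F = AUC_PO,JV/AUC_IV,JV.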
Series [2] in a line: Oral bioavailability in Sprague-Dawley rats. Conditions: rat, in vivo. The class given is ADME, organism-based. The procedure, abridged: as §1
Series [3] is described as follows: Solubility in phosphate buffer at pH 7.4. The class given is physicochemical. An outline of the steps:
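Kinetic solubility was measured in phosphate buffer pH 7.4 with 5% DMSO, prepared from a 10 mM DMSO stock. Samples were vortexed, then centrifuged at 4300 RPM for 10 min to remove insoluble material. The supernatant was quantified by HPLC/UV against a calibration standard.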

A short description of series [4]: Stability in rat plasma at 10 uM after 2 hrs. In kind it is ADME, cell-free. The note with it: read-out: Stability. The procedure, abridged: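 Frozen pooled human or rat plasma (sodium heparin) was incubated with compound at 37 °C for 2 h. Prodrug disappearance was followed by LC/MS/MS. Percent remaining is the prodrug peak area at 2 h divided by the area at time 0.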

A short description of series [5]: Stability in rat liver microsome at 2 uM after 1 hr. The note with it: liver microsomes, read-out: Stability. In kind it is ADME. The procedure, abridged: (§2)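 Compound was incubated at 37 °C for 1 h with cryopreserved pooled male human or rat liver microsomes. Loss of prodrug was tracked by LC/MS/MS. Percent remaining at 1 h was taken as the end-point peak area over the time-0 peak area.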
On the technique in general: Microsomes from liver hold many membrane-bound enzymes, among them those of drug oxidation.

The species entered for the next series is Homo sapiens. Description: Stability in human plasma at 10 uM after 2 hrs.
Series [6] in a line: Stability in human liver microsome at 2 uM after 1 hr. The note with it: liver microsomes, read-out: Stability. In kind it is ADME. An outline of the steps:
as §2

SMILES strings stand for the structures. Values after ≈ are worked out from the molar mass of the structure shown. Bounds are passed on as bounds.

Turning to `CC(C)OC(=O)NC(=N)c1ccc2[nH]c(-c3cccc(-c4ccccc4O)c3O)cc2c1`, the Fa in series [1] turned out to be 53%. In addition, in series [2], the bioavailability (usually the share of a dose that reaches the circulation, judged against a reference dose that is usually intravenous) worked out at 23%. For the same compound, in series [3], the solubility (as a rule, how much of the substance goes into solution per volume) was < 10 µM. Also, the remaining at 2 h, 10 µM (in series [4]; in the series filed under Homo sapiens) was 100% throughout. In series [5], the remaining at 1 h, 2 µM was found to be 49%.
In the case of `N=C(N)c1ccc2[nH]c(-c3cccc(-c4cc(F)ccc4O)c3O)cc2c1`, in series [2], the bioavailability is < 1%. Moreover, in series [3], the solubility was 83 µM (≈ 30 µg/mL). Further, the remaining at 2 h, 10 µM (in series [4]; in the series filed under Homo sapiens) was 100% throughout. The remaining at 1 h, 2 µM in series [6] came to 61%; in series [5], 100%.
In the case of `CCOC(=O)NC(=N)c1ccc2[nH]c(-c3cccc(-c4ccccc4O)c3O)cc2c1`, in series [3], the solubility is < 10 µM. The remaining at 2 h, 10 µM is 95% in series [4] and 100% in the series filed under Homo sapiens. The remaining at 1 h, 2 µM amounted to 37% in series [6] and 53% in series [5].
`N/C(=N/C(=O)OCC(Cl)(Cl)Cl)c1ccc2[nH]c(-c3cccc(-c4ccccc4O)c3O)cc2c1`: the Fa in series [1] was found to be 21%. Moreover, the bioavailability in series [2] turned out to be 14%. Further, the solubility in series [3] was < 10 µM. The figures for the remaining at 2 h, 10 µM (in series [4]; in the series filed under Homo sapiens) were 89% and 100%, respectively. In addition, the remaining at 1 h, 2 µM is 87% in series [6] and 9% in series [5].
In the case of `CC(=O)OC(C)OC(=O)NC(=N)c1ccc2[nH]c(-c3cccc(-c4ccccc4O)c3O)cc2c1` (stereo not drawn), the solubility in series [3] was < 10 µM. Also, the remaining at 2 h, 10 µM was found to be 37% in series [4] and 96% in the series filed under Homo sapiens. The values for the remaining at 1 h, 2 µM in series [6] and in series [5] were 9% and 12%, respectively.
The compound `N/C(=N/O)c1ccc2[nH]c(-c3cccc(-c4ccccc4O)c3O)cc2c1` showed a Fa in series [1] of 39%. The bioavailability in series [2] is 15%. The compound also displayed a solubility in series [3] of 380 µM (≈ 137 µg/mL). For the same compound, the remaining at 2 h, 10 µM in series [4] stood at 94%; in the series filed under Homo sapiens, 97%. Moreover, the remaining at 1 h, 2 µM in series [6] was 41%; in series [5] it was 9%.
In series [1], `C=CCO/N=C(/N)c1ccc2[nH]c(-c3cccc(-c4ccccc4O)c3O)cc2c1` showed a Fa of 100%. Also, the bioavailability in series [2] was 100%. In addition, the solubility in series [3] was 24 µM (≈ 9.59 µg/mL). The remaining at 2 h, 10 µM was found to be 94% in series [4] and 100% in the series listed under Homo sapiens. Besides, the remaining at 1 h, 2 µM was found to be 55% in series [6] and 42% in series [5].
In series [1], `CC(C)(C)ONC(=N)c1ccc2[nH]c(-c3cccc(-c4ccccc4O)c3O)cc2c1` yielded a Fa of 60%. The same compound gave a bioavailability in series [2] of 38%. Further, the solubility in series [3] is < 10 µM. Also, the remaining at 2 h, 10 µM turned out to be 99% in series [4] and 100% in the series filed under Homo sapiens. For the same compound, the remaining at 1 h, 2 µM in series [6] was found to be 100%; in series [5], 78%.
Take `CCONC(=N)c1ccc2[nH]c(-c3cccc(-c4ccccc4O)c3O)cc2c1`: the Fa in series [1] amounted to 53%. In series [2], this compound displayed a bioavailability of 67%. The same compound gave a solubility in series [3] of 43 µM (≈ 16.7 µg/mL). Also, the remaining at 2 h, 10 µM (in series [4]; in the series filed under Homo sapiens) was 100% throughout. Moreover, the remaining at 1 h, 2 µM came to 50% in series [6] and 70% in series [5].
For `CC(C)ONC(=N)c1ccc2[nH]c(-c3cccc(-c4ccccc4O)c3O)cc2c1`, in series [1], the Fa worked out at 54%. Moreover, the bioavailability in series [2] came to 10%. Also, in series [3], the concentration in solution (solubility) was 25 µM (≈ 10 µg/mL). Besides, the remaining at 2 h, 10 µM (in series [4]; in the series listed under Homo sapiens) was 100% in each case. In addition, the values for the remaining at 1 h, 2 µM in series [6] and in series [5] were 63% and 69%, respectively.
Consider `Oc1ccccc1-c1cccc(-c2nc3ccccc3[nH]2)c1O`, for which, in series [1], the Fa came out at 100%. The bioavailability in series [2] was determined as 16%.
For `N=C(N)c1ccc2nc(-c3cccc(-c4cc(F)ccc4O)c3O)[nH]c2c1` the same measures were < 1% and < 1%.
